# Measurements published in the M2OR odorant receptor database.
# Where a chain is given by its changes, count along the chain named.
# Test system: T1, OR2C1
# T1 sequence (whole entry): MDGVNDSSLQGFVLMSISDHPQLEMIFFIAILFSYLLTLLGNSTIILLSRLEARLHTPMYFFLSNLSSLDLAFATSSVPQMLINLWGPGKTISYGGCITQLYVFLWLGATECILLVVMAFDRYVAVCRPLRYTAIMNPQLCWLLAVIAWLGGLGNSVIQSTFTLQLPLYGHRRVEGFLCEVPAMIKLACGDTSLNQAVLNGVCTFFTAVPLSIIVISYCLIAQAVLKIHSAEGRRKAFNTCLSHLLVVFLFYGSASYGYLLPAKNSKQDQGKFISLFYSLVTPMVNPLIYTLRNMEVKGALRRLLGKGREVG
# Conditions: stereoisomer not certain
# In short: (§1)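 Each entry records the cell line, G-protein, co-transfected protein and tags used. Methods varied with the source, often transient luciferase assays in mammalian cell lines. A receptor–molecule pair is called responsive (active) if the original authors judged its signal statistically different from baseline and non-responsive (inactive) otherwise.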
row,SMILES,odorant receptor agonist call
1,c1coc(CSSCc2ccco2)c1,inactive
2,O=C([O-])C[SH2+],inactive
3,CCCCCCCCS,active

# Molecular target: T2, OR2C3 (Homo sapiens) (UniProt Q8N628)
# T2 sequence (whole entry): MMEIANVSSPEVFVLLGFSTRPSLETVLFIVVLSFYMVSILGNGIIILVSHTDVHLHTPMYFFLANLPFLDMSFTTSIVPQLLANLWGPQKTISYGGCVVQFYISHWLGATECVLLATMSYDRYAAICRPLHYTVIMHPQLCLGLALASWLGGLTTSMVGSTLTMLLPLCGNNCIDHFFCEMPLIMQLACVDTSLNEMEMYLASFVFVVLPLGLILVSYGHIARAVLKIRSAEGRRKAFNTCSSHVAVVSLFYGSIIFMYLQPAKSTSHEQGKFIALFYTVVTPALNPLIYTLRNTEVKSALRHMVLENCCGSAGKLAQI
# Conditions: stereoisomer not certain
# In short: as §1
row,SMILES,odorant receptor agonist call
1,CC(CO)CS (centres undefined),inactive
2,CC(=O)c1c(C)c([N+](=O)[O-])c(C(C)(C)C)c([N+](=O)[O-])c1C,inactive
3,CCC(S)C(C)CO (centres undefined),inactive
4,CCCCCC(S)C(C)CO (centres undefined),inactive
5,CCCCCC(=O)C(C)C(C)=O (centres undefined),inactive
6,CCCCCCC=CCCC=O,inactive
7,CCCCC(S)C(C)CO (centres undefined),inactive
8,CC1CCCCCCCCCCCCC(=O)C1 (centres undefined),inactive

# Test system: T3, OR2C3
# T3 sequence (whole entry): T2 sequence (whole entry) with T20A, P68S, L289V
# Conditions: stereoisomer not certain
# In short: as §1
row,SMILES,odorant receptor agonist call
1,Cc1cnc(C)c(C)n1,inactive
2,CCC1OC(=O)C(O)=C1C (centres undefined),inactive
3,CC1=C(O)C(=O)C(C)O1 (centres undefined),inactive
4,CCC1OC(C)=C(O)C1=O (centres undefined),inactive
5,CC1=C(O)C(=O)OC1C (centres undefined),inactive
6,CC1=NC(C)C(C)S1 (centres undefined),inactive
7,CCCC(S)CCOC(C)=O (centres undefined),inactive

# Test system: T4, OR2C3
# T4 sequence (whole entry): T2 sequence (whole entry) with P68S
# Conditions: stereoisomer not certain
# In short: as §1
row,SMILES,odorant receptor agonist call
1,Cc1cnc(C)c(C)n1,inactive
2,CCC1OC(=O)C(O)=C1C (centres undefined),inactive
3,CC1=C(O)C(=O)C(C)O1 (centres undefined),inactive
4,CCC1OC(C)=C(O)C1=O (centres undefined),inactive
5,CC1=C(O)C(=O)OC1C (centres undefined),inactive
6,CC1=NC(C)C(C)S1 (centres undefined),inactive
7,CCCC(S)CCOC(C)=O (centres undefined),inactive

# Molecular target: T5, OR2D2 (Homo sapiens) (UniProt Q9H210)
# T5 sequence (whole entry): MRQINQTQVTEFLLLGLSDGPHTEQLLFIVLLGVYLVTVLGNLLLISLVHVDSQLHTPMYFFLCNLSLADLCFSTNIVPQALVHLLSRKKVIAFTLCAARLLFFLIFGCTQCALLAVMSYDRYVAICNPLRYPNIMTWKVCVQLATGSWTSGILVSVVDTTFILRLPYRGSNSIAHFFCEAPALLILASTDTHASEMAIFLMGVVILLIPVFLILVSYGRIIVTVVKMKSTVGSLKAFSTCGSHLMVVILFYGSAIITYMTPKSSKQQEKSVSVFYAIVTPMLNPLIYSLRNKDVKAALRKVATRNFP
# Conditions: stereoisomer not certain
# In short: as §1
row,SMILES,odorant receptor agonist call
1,Cc1cnc(C)c(C)n1,inactive
2,CCC1OC(=O)C(O)=C1C (centres undefined),inactive
3,CC(CO)CS (centres undefined),inactive
4,CC1=C(O)C(=O)C(C)O1 (centres undefined),inactive
5,CC(=O)c1c(C)c([N+](=O)[O-])c(C(C)(C)C)c([N+](=O)[O-])c1C,inactive
6,CCC(S)C(C)CO (centres undefined),inactive
7,CCC1OC(C)=C(O)C1=O (centres undefined),inactive
8,CCCCCC(S)C(C)CO (centres undefined),inactive
9,CCCCCC(=O)C(C)C(C)=O (centres undefined),inactive
10,CCCCCCC=CCCC=O,inactive
11,CCCCC(S)C(C)CO (centres undefined),inactive
12,CC1CCCCCCCCCCCCC(=O)C1 (centres undefined),inactive
13,CC1=C(O)C(=O)OC1C (centres undefined),inactive
14,CC1=NC(C)C(C)S1 (centres undefined),inactive
15,CCCC(S)CCOC(C)=O (centres undefined),inactive

# Test system: T6, OR2D2 S148P I163T M202T
# T6 sequence (whole entry): T5 sequence (whole entry) with S148P, I163T, M202T
# Conditions: stereoisomer not certain
# In short: as §1
row,SMILES,odorant receptor agonist call
1,Cc1cnc(C)c(C)n1,inactive
2,CCC1OC(=O)C(O)=C1C (centres undefined),inactive
3,CC1=C(O)C(=O)C(C)O1 (centres undefined),inactive
4,CCC1OC(C)=C(O)C1=O (centres undefined),inactive
5,CCCCCCC=CCCC=O,inactive
6,CC1=C(O)C(=O)OC1C (centres undefined),inactive
7,CC1=NC(C)C(C)S1 (centres undefined),inactive
8,CCCC(S)CCOC(C)=O (centres undefined),inactive

# Molecular target: T7, OR2D3 (Homo sapiens) (UniProt Q8NGH3)
# T7 sequence (whole entry): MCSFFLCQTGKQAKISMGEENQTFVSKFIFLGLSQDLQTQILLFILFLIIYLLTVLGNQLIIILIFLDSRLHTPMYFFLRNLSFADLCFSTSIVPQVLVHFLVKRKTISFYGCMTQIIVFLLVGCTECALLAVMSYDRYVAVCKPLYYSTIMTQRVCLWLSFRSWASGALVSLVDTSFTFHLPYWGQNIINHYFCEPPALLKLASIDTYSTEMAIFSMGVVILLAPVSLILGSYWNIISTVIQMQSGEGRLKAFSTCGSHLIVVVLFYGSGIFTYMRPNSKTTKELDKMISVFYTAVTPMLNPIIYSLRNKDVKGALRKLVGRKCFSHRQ
# Conditions: stereoisomer not certain
# In short: as §1
row,SMILES,odorant receptor agonist call
1,Cc1cnc(C)c(C)n1,inactive
2,CCC1OC(=O)C(O)=C1C (centres undefined),inactive
3,CC(CO)CS (centres undefined),inactive
4,CC1=C(O)C(=O)C(C)O1 (centres undefined),inactive
5,CC(=O)c1c(C)c([N+](=O)[O-])c(C(C)(C)C)c([N+](=O)[O-])c1C,inactive
6,CCC(S)C(C)CO (centres undefined),inactive
7,CCC1OC(C)=C(O)C1=O (centres undefined),inactive
8,CCCCCC(S)C(C)CO (centres undefined),inactive
9,CCCCCC(=O)C(C)C(C)=O (centres undefined),inactive
10,CCCCCCC=CCCC=O,inactive
11,CCCCC(S)C(C)CO (centres undefined),inactive
12,CC1CCCCCCCCCCCCC(=O)C1 (centres undefined),inactive
13,CC1=C(O)C(=O)OC1C (centres undefined),inactive
14,CC1=NC(C)C(C)S1 (centres undefined),inactive
15,CCCC(S)CCOC(C)=O (centres undefined),inactive

# Test system: T8, OR2D3 R155W
# T8 sequence (whole entry): T7 sequence (whole entry) with R155W
# Conditions: stereoisomer not certain
# In short: as §1
row,SMILES,odorant receptor agonist call
1,Cc1cnc(C)c(C)n1,inactive
2,CCC1OC(=O)C(O)=C1C (centres undefined),inactive
3,CC1=C(O)C(=O)C(C)O1 (centres undefined),inactive
4,CCC1OC(C)=C(O)C1=O (centres undefined),inactive
5,CCCCCCC=CCCC=O,inactive
6,CC1=C(O)C(=O)OC1C (centres undefined),inactive
7,CC1=NC(C)C(C)S1 (centres undefined),inactive
8,CCCC(S)CCOC(C)=O (centres undefined),inactive

# Molecular target: T9, OR2F1 (Homo sapiens) (UniProt Q13607)
# T9 sequence (whole entry): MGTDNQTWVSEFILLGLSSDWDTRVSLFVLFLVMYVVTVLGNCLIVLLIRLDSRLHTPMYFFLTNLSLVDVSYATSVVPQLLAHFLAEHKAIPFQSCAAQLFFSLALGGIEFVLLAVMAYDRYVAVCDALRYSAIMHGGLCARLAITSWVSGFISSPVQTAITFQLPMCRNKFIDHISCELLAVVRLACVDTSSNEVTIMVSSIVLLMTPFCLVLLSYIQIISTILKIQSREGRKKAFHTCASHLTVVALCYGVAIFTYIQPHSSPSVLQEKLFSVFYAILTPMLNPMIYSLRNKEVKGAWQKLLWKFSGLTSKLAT
# Conditions: stereoisomer not certain
# In short: as §1
row,SMILES,odorant receptor agonist call
1,Cc1cnc(C)c(C)n1,inactive
2,CCC1OC(=O)C(O)=C1C (centres undefined),inactive
3,CC(CO)CS (centres undefined),inactive
4,CC1=C(O)C(=O)C(C)O1 (centres undefined),inactive
5,CC(=O)c1c(C)c([N+](=O)[O-])c(C(C)(C)C)c([N+](=O)[O-])c1C,inactive
6,CCC(S)C(C)CO (centres undefined),inactive
7,CCC1OC(C)=C(O)C1=O (centres undefined),inactive
8,CCCCCC(S)C(C)CO (centres undefined),inactive
9,CCCCCC(=O)C(C)C(C)=O (centres undefined),inactive
10,CCCCCCC=CCCC=O,inactive
11,CCCCC(S)C(C)CO (centres undefined),inactive
12,CC1CCCCCCCCCCCCC(=O)C1 (centres undefined),inactive
13,CC1=C(O)C(=O)OC1C (centres undefined),inactive
14,CC1=NC(C)C(C)S1 (centres undefined),inactive
15,CCCC(S)CCOC(C)=O (centres undefined),inactive

# Molecular target: T10, OR2F2 (Homo sapiens) (UniProt O95006)
# T10 sequence (whole entry): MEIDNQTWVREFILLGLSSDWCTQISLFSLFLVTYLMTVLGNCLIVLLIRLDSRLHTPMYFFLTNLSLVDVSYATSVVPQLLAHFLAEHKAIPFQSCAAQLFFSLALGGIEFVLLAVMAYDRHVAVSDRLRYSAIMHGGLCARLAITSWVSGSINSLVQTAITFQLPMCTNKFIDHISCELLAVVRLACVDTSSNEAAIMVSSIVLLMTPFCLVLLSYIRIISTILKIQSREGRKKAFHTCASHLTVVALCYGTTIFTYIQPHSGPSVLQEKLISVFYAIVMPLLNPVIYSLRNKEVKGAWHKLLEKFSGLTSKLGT
# Conditions: stereoisomer not certain
# In short: as §1
row,SMILES,odorant receptor agonist call
1,Cc1cnc(C)c(C)n1,inactive
2,CCC1OC(=O)C(O)=C1C (centres undefined),inactive
3,CC(CO)CS (centres undefined),inactive
4,CC1=C(O)C(=O)C(C)O1 (centres undefined),inactive
5,CC(=O)c1c(C)c([N+](=O)[O-])c(C(C)(C)C)c([N+](=O)[O-])c1C,inactive
6,CCC(S)C(C)CO (centres undefined),inactive
7,CCC1OC(C)=C(O)C1=O (centres undefined),inactive
8,CCCCCC(S)C(C)CO (centres undefined),inactive
9,CCCCCC(=O)C(C)C(C)=O (centres undefined),inactive
10,CCCCCCC=CCCC=O,inactive
11,CCCCC(S)C(C)CO (centres undefined),inactive
12,CC1CCCCCCCCCCCCC(=O)C1 (centres undefined),inactive
13,CC1=C(O)C(=O)OC1C (centres undefined),inactive
14,CC1=NC(C)C(C)S1 (centres undefined),inactive
15,CCCC(S)CCOC(C)=O (centres undefined),inactive

# Molecular target: T11, OR2G2 (Homo sapiens) (UniProt Q8NGZ5)
# T11 sequence (whole entry): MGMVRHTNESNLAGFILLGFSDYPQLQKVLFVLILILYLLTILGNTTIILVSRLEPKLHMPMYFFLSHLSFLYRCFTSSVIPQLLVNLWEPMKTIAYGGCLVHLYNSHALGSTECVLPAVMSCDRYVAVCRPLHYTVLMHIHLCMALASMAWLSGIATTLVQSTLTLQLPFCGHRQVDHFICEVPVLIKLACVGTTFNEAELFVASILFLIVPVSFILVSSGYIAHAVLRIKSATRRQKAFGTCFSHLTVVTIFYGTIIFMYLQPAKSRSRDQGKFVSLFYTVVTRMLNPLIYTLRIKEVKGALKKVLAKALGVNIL
# Conditions: stereoisomer not certain
# In short: as §1
row,SMILES,odorant receptor agonist call
1,Cc1cnc(C)c(C)n1,inactive
2,CCC1OC(=O)C(O)=C1C (centres undefined),inactive
3,CC(CO)CS (centres undefined),inactive
4,CC1=C(O)C(=O)C(C)O1 (centres undefined),inactive
5,OCc1ccccc1,inactive
6,CC(=O)c1c(C)c([N+](=O)[O-])c(C(C)(C)C)c([N+](=O)[O-])c1C,inactive
7,CCC(S)C(C)CO (centres undefined),inactive
8,CCCCCC1C(=O)CCC1CC(=O)OC (centres undefined),inactive
9,CCC1OC(C)=C(O)C1=O (centres undefined),inactive
10,C=CC(C)(CCC=C(C)C)OC(C)=O (centres undefined),inactive
11,CCCCCC(S)C(C)CO (centres undefined),inactive
12,CC(CC=O)c1ccc(C(C)(C)C)cc1 (centres undefined),inactive
13,CCCCCC(=O)C(C)C(C)=O (centres undefined),inactive
14,CC(=O)C=CC1=C(C)CCCC1(C)C,inactive
15,COC1CC2CC1C1CC(C=O)CC21 (centres undefined),inactive
16,CC=CC(=O)C1C(C)=CCCC1(C)C (centres undefined),active
17,CCCCCCC=CCCC=O,inactive
18,CC(=O)OCc1ccccc1,inactive
19,CCCCC(S)C(C)CO (centres undefined),inactive
20,CC1CCCCCCCCCCCCC(=O)C1 (centres undefined),inactive
21,CC1=C(O)C(=O)OC1C (centres undefined),inactive
22,CC1=NC(C)C(C)S1 (centres undefined),inactive
23,CCCC(S)CCOC(C)=O (centres undefined),inactive
